What was measured:
[1] = Human microsomal intrinsic clearance / predicted hepatic clearance; type: in vitro ADME; conditions: compared to 4
[2] = Rat microsomal intrinsic clearance / predicted hepatic clearance; type: in vitro ADME; conditions: predicted hepatic clearance from rat microsomal intrinsic clearance
[3] = Rat brain homogenate binding; type: in vitro ADME; conditions: compared to 4
Rat IV PBL = type: in vivo; conditions: compared to 4
human mGlu1 = human mGlu1 (Homo sapiens, UniProt Q13255); test: Calcium mobilization mGlu1 PAM assay; type: cell-based
Chain of human mGlu1 (Q13255 19-1194): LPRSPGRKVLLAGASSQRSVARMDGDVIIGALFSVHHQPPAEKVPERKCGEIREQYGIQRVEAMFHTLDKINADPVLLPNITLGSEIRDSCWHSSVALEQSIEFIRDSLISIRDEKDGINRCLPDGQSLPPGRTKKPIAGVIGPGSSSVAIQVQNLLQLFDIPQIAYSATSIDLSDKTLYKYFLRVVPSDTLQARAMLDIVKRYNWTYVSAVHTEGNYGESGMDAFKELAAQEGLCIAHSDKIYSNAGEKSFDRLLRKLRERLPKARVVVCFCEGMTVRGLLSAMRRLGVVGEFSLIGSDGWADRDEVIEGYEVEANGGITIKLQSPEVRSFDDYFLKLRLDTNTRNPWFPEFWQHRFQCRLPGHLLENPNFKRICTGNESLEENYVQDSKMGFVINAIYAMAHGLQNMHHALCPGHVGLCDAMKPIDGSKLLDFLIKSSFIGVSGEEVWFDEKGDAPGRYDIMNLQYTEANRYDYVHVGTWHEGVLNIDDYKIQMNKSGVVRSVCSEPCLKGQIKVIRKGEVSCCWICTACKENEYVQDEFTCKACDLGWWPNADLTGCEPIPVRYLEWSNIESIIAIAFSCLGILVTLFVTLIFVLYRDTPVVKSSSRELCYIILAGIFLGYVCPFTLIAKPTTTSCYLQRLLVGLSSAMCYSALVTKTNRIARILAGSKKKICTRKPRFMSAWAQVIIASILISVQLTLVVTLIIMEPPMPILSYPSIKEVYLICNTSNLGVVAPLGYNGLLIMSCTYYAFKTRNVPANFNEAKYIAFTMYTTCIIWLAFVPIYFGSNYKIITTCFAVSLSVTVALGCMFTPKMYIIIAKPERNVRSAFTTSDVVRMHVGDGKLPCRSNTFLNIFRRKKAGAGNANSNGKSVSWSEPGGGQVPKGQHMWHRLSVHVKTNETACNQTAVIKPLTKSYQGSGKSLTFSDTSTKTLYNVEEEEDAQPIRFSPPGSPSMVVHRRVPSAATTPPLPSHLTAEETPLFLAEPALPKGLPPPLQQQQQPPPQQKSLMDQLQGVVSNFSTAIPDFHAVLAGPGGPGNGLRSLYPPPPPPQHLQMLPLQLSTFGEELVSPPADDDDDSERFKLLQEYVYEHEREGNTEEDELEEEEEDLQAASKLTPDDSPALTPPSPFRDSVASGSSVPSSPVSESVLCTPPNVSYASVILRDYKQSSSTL
How it was run: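 Calcium mobilization read-out on human mGlu1. Test compounds were first triaged in a 10 μM single-point screen with an EC20 concentration of glutamate. Those selected then got full concentration-response curves. Values are the average of three independent experiments, each run in triplicate.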

Q: What does the source list for `N#Cc1csc(NC(=O)C2c3ccccc3Oc3ccccc32)n1` [9a]?
A: reduction of human microsomal intrinsic clearance [1]: ~ 50%; Rat CLhep [2]: 62.2 mL/min/kg; enhancement of free drug in brain [3]: > 10 fold; fold improvement in Kp (CNS exposure) over 4 (Rat IV PBL): ~ 4 fold

Q: Which “Rat CLhep” value [2] does the source give for `CC(C)c1csc(NC(=O)C2c3ccccc3Oc3ccccc32)n1` [9b] here?
A: The value was 64 mL/min/kg.

Q: And the “fold improvement in Kp (CNS exposure) over 4” value (Rat IV PBL)?
A: The value was ~ 3 fold.

Q: For `O=C(Nc1nc2ccccc2s1)C1c2ccccc2Oc2ccccc21` [9f], which “fold increase in potency on replacing thiazole 9e” value (human mGlu1; 9f versus 9e) is on record?
A: The value was roughly 3 fold.

Q: For `Cc1nc(NC(=O)C2c3ccccc3Oc3ccccc32)sc1C` [9g], which “mGlu1 PAM activity in words” value (human mGlu1) is on record?
A: Its value is “weak PAM activity”.

Q: With `O=C(Nc1ccccn1)C1c2ccccc2Oc2ccccc21` [9h] as the molecule, how does the “mGlu1 PAM activity in words” value (human mGlu1) read?
A: The value was “moderate activity”.

Reference: paper PMC4833523 (Bioorganic & medicinal chemistry letters, 2016)
